Measurements: ChEMBL document CHEMBL1144562, “Synthesis of a new class of 2-anilino substituted nicotinyl arylsulfonylhydrazides as potential anticancer and antibacterial agents” (2007)
Values after ≈ are worked out from the molar mass of the structure shown.

Tests used:
Format in all cases: functional
[1] = test system: Pseudomonas aeruginosa; test: Antibacterial activity against Pseudomonas aeruginosa MTCC 424 after 18 hrs; details: MTCC 424, 18 h
Method in brief: (§1)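 Disc diffusion (Kirby–Bauer) on Mueller-Hinton agar inoculated with fresh bacteria at 1-5 × 10^4 cfu mL-1. Compounds were dissolved in DMF at a range of concentrations, and discs were placed in triplicate. Plates were incubated at 30 °C for 18 h. MIC was taken as the lowest concentration giving no visible bacterial growth on the plate.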

[2] = test system: Staphylococcus epidermidis; test: Antibacterial activity against Staphylococcus epidermidis MTCC 435 after 18 hrs; details: MTCC 435, 18 h; method in brief: as §1
[3] = test system: Bacillus subtilis; test: Antibacterial activity against Bacillus subtilis MTCC 441 after 18 hrs; details: MTCC 441, 18 h; method in brief: as §1
[4] = test system: Vibrio; test: Antibacterial activity against Vibrio species after 18 hrs; method in brief: as §1
[5] = test system: Escherichia coli; test: Antibacterial activity against Escherichia coli MTCC 448 after 18 hrs; details: MTCC 448, 18 h; method in brief: as §1

COc1ccc(Nc2ncccc2C(=O)NNS(=O)(=O)c2ccc(C)cc2)cc1
MIC [1]: > 25 µg/mL
MIC [2]: 17 µg/mL (≈ 41.2 µM)
MIC [3]: 8 µg/mL (≈ 19.4 µM)
MIC [4]: 19 µg/mL (≈ 46.1 µM)
MIC [5]: 15 µg/mL (≈ 36.4 µM)

Nc1ccc(S(=O)(=O)Nc2ncccn2)cc1 [SULFADIAZINE]
MIC [1]: 22 µg/mL (≈ 87.9 µM)
MIC [2]: 20 µg/mL (≈ 79.9 µM)
MIC [3]: 18 µg/mL (≈ 71.9 µM)
MIC [4]: 13 µg/mL (≈ 51.9 µM)
MIC [5]: 15 µg/mL (≈ 59.9 µM)

O=C(NNS(=O)(=O)c1ccc(Cl)cc1)c1cccnc1Nc1ccc(F)cc1
MIC [1]: > 25 µg/mL
MIC [2]: 16 µg/mL (≈ 38 µM)
MIC [3]: 10 µg/mL (≈ 23.8 µM)
MIC [4]: 21 µg/mL (≈ 49.9 µM)
MIC [5]: 18 µg/mL (≈ 42.8 µM)

Cc1ccc(S(=O)(=O)NNC(=O)c2cccnc2Nc2ccc(Cl)cc2)cc1
MIC [1]: > 25 µg/mL
MIC [2]: 14 µg/mL (≈ 33.6 µM)
MIC [3]: 9 µg/mL (≈ 21.6 µM)
MIC [4]: 23 µg/mL (≈ 55.2 µM)
MIC [5]: 16 µg/mL (≈ 38.4 µM)

Nc1ccc(S(N)(=O)=O)cc1 [SULFANILAMIDE]
MIC [1]: > 512 µg/mL
MIC [2]: > 512 µg/mL
MIC [3]: > 128 µg/mL
MIC [4]: > 512 µg/mL
MIC [5]: > 128 µg/mL

CC(=O)Nc1ccc(S(=O)(=O)NNC(=O)c2cccnc2Nc2ccc(F)cc2)cc1
MIC [1]: > 25 µg/mL
MIC [2]: 19 µg/mL (≈ 42.8 µM)
MIC [3]: 16 µg/mL (≈ 36.1 µM)
MIC [4]: 22 µg/mL (≈ 49.6 µM)
MIC [5]: 20 µg/mL (≈ 45.1 µM)

O=C(NNS(=O)(=O)c1ccc(F)cc1)c1cccnc1Nc1ccc(F)cc1
MIC [1]: > 25 µg/mL
MIC [2]: 20 µg/mL (≈ 49.5 µM)
MIC [3]: 10 µg/mL (≈ 24.7 µM)
MIC [4]: 22 µg/mL (≈ 54.4 µM)
MIC [5]: 13 µg/mL (≈ 32.1 µM)

O=C(NNS(=O)(=O)c1ccccc1)c1cccnc1Nc1ccccc1
MIC [1]: > 25 µg/mL
MIC [2]: 21 µg/mL (≈ 57 µM)
MIC [3]: 17 µg/mL (≈ 46.1 µM)
MIC [4]: 20 µg/mL (≈ 54.3 µM)
MIC [5]: 20 µg/mL (≈ 54.3 µM)
